Measurements as given in ChEMBL document CHEMBL4393678, “Novel Tetrahydroquinazolinamines as Selective Histamine 3 Receptor Antagonists for the Treatment of Obesity” (J Med Chem, 2019).
Activity calls are given as the source filed them.

Tests used:
[1] = biological target: Histamine H4 receptor (Homo sapiens) (UniProt Q9H3N8); experiment: Antagonist activity at recombinant human Gi-coupled H4 receptor expressed in HEK293T cells assessed as reduction in histamine-induced inhibition of forskolin-stimulated cAMP accumulation at 10 uM preincubated for 10 to 15 followed by histamine addition for 10 mins and subsequent forskolin-stimulation by Glo-sensor assay; assay type: functional, cell-based
Sequence of Histamine H4 receptor (Homo sapiens) (Q9H3N8 whole entry): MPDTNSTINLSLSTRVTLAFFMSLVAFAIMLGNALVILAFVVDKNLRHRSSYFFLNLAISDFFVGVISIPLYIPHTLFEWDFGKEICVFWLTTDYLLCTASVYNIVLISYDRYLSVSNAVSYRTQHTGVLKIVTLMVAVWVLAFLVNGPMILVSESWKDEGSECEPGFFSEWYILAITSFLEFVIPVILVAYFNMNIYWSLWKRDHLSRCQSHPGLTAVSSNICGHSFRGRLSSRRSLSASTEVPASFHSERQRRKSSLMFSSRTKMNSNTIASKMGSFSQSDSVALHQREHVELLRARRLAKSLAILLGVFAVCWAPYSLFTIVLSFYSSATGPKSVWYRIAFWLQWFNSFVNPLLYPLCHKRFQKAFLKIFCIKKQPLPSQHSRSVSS

[2] = tested on: Mus musculus; experiment: Anti-obesity activity in high fat diet-induced obese C57BL/6J mouse model assessed as change in LDL level at 10 to 20 mg/kg, po measured after 6 weeks; assay type: functional, organism-based
How it was run: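 At the end of treatment (six weeks HFD, four weeks db/db), mice euthanized with avertin 350 mg/kg. Blood taken by cardiac puncture into 3.8% sodium citrate. Plasma separated at 4000 rpm and stored at -80 °C. TG, TC, HDLc and LDLc measured on a bio-analyzer.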

[3] = tested on: Mus musculus; experiment: Anti-obesity activity in 16 hrs fasted db/db-induced obese C57BL/6J mouse model assessed as change in blood total cholesterol level at 20 mg/kg, po measured after 6 weeks; assay type: functional, organism-based
[4] = biological target: Free fatty acid receptor 1 (Homo sapiens) (UniProt O14842); experiment: Agonist activity at GPR40 (unknown origin) expressed in HEK293 cells harboring luc2P/NFAT-RE plasmid at 10 uM after 6 to 8 hrs by luciferase reporter gene assay; assay type: cell-based
Sequence of Free fatty acid receptor 1 (Homo sapiens) (O14842 whole entry): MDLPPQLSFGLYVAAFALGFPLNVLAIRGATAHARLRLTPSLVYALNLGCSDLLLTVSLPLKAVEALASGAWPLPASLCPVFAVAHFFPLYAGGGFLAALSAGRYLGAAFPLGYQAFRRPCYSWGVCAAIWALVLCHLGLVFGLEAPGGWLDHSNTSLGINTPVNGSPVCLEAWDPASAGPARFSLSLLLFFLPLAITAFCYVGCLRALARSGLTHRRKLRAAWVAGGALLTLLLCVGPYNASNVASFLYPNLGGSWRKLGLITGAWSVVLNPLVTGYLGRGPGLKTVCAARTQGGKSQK
How it was run: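 NFAT-RE luciferase assay in HEK293T cells transiently co-transfected with luc2P/NFAT-RE plasmid and receptor plasmid. Cells plated in DMEM and incubated overnight at 37 °C, 5% CO₂. Compounds and reference ligands applied for 6-8 h. Luciferase read after adding Bright-Glo substrate (1 mg/ml final).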

[5] = tested on: Mus musculus; experiment: Anti-obesity activity in 16 hrs fasted db/db-induced obese C57BL/6J mouse model assessed as change in blood TG level at 20 mg/kg, po measured after 6 weeks; assay type: functional, organism-based
[6] = tested on: Mus musculus; experiment: Anorexic effect in 12 hrs fasted db/db-induced obese C57BL/6J mouse model assessed as reduction in cumulative food intake at 10 mg/kg, po pretreated for 30 mins followed by food addition measured after 4 hrs; assay type: functional, organism-based
How it was run: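 Mice starved 12 h (8:00 am to 8:00 pm) with water available, then housed singly. Compound given orally in 5% gum acacia in normal saline; vehicle group received the same. Cumulative food intake measured over 4 h of the night phase (9:00 pm to 1:00 am), starting 30 min after dosing. Antagonism arms: imitet 5 mg/kg i.p. 30 min before compound, or α-methyl-DL-histidine 20 mg/kg i.p. 2 h before.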

COc1ccc(-c2nc(N)nc3c2CCCC3C)cc1 (racemic)
inactive: inhibition [1] | Activity [2] | Activity [3] | Activity [4] | Activity [5] | Activity [6]
